# The list is not random: actives were taken first. Their share in the collection is about 4.6%.
# TAAR1 agonist: human TAAR1 agonism; Q96RJ0; CHO RD-HGA16 TAAR1, Fluo-8 calcium fluorescence; vehicle wells 0%, saturating PEA agonist 100%; activation, % at 3 µM; hit rate 0.99% among 360,000; AID 624467;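 active means activation above the mean activation of all test compounds in the run plus 3 SD, cut at about 38% in these data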
# Target sequence (Q96RJ0 whole entry, looked up): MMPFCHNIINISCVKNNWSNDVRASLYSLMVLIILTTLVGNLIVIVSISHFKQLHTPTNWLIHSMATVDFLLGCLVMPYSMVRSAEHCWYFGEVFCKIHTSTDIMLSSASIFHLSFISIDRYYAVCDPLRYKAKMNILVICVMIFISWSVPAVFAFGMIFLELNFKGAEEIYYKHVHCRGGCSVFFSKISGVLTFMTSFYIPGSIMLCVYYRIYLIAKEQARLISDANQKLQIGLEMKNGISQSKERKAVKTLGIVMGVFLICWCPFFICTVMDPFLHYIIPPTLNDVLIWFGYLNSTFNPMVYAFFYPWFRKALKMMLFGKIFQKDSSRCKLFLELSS
#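 Assay system: CHO-derived RD-HGA16 cells with stable Gα16 and human TAAR1; timing: 17-24 h seeding, 75 min 37 °C dye, 30 min RT; read-out: % activation from peak over basal fluorescence ratio, DMSO-to-PEA scaled; measured by: kinetic Fluo-8 calcium fluorescence; benchmarks: low control DMSO, high control PEA (EC100); doses: 3 µM single concentration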
# TAAR1 antag: antagonists of human TAAR1. CHO RD-HGA16 TAAR1, Fluo-8 calcium fluorescence, antagonist. inhibition, % at 3 µM. hit rate 1.5% among 360,000;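 active means inhibition above a per-plate cutoff, the mean inhibition of test compounds on that plate plus 3 SD, cut at about 49% in these data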;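 further: 0% = DMSO plus EC80 beta-PEA response and 100% = DMSO alone without agonist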
#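 System: CHO RD-HGA16 cells bearing hTAAR1. Reagent: EC80 β-phenethylamine stimulus. Schedule: seeding 17-24 h prior, 75-min 37 °C, 30-min RT dye loading. Signal: Fluo-8 intracellular calcium dye fluorescence, real-time kinetic reads. Read-out: % inhibition from peak post-agonist over basal fluorescence ratio. Benchmarks: vehicle wells and EC80 agonist wells. Replicates: n of 1.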
# OX1R antag-1: blocks the human orexin 1 receptor. O43613. OX1R-expressing cells, FRET antagonist read-out. inhibition, % at 6.6 µM. hit rate 1.8% among 330,000. AID 485270; in the data active means inhibition mostly above about 38%, no sharp cut-off; inactive means mostly below about 40%;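 further: 0% = agonist challenge alone and 100% = reference antagonist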
# CHO parental Ca: signal in parental CHO cells, OX1R antagonist counter-screen. parental CHO-K1, ATP-induced calcium, Fluo-8 fluorescence. inhibition, % at 5.6 µM. hit rate 0.63% among 330,000;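 active means inhibition above that plate's mean sample inhibition plus 3 SD, cut at about 26% in these data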;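 further: 0% = ATP-challenged DMSO wells and 100% = DMSO wells without ATP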
#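 Test system: untransfected parental CHO cell line; also added: ATP stimulus; dosing: 5.6 µM, single dose; signal: calcium-sensitive Fluo-8 fluorescence; measure: percent inhibition of ATP-evoked calcium rise, normalized to controls; benchmarks: low control ATP plus DMSO, high control DMSO only; replication: one well per compound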
# OX1R antag-2: human HCRTR1 antagonism. O43613. hit rate 0.43% among 330,000. inhibition, % at 5 µM. CHO/OX1R cells, Fluo-8 calcium fluorescence, orexin A;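 active means inhibition above its plate's threshold, mean inhibition of all tested compounds on the plate plus 3 SD, cut at about 37% in these data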;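 further: 0% = orexin A challenge wells and 100% = SB-334867-A antagonist wells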
# GPR7 antagonist: antagonists of human GPR7 (neuropeptides B/W receptor 1); AID 1861; GPR7-expressing cells, fluorescence antagonist assay; hit rate 1.1% among 290,000; inhibition, % at 4.4 µM; in the data active means inhibition above about 16%, passing the limit was not always enough;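 further: cells stimulated with the agonist NPW; 0% = agonist with vehicle and 100% = vehicle without agonist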
# Target sequence (P48145 whole entry, looked up): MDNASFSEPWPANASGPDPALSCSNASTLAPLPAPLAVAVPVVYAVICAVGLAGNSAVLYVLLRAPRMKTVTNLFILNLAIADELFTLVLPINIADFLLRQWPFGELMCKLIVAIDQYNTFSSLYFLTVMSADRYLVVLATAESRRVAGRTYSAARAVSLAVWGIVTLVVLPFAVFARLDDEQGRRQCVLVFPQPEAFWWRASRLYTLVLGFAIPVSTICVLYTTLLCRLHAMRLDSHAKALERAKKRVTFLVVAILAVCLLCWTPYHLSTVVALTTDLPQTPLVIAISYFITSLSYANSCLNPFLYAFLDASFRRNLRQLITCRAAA
# Numbers without * were called inactive; · = no result given.
SMILES,TAAR1 agonist,TAAR1 antag,OX1R antag-1,CHO parental Ca,OX1R antag-2,GPR7 antagonist
Cc1[nH][nH]c(=O)c1C(c1ccc(-c2ccc(Cl)c(Cl)c2)o1)c1c(C)[nH][nH]c1=O,32,105*,1,-5,15,3
OC(CNCCc1ccc(C(F)(F)F)cc1)COc1ccc2ccccc2c1 (stereo unspecified),29,10,-5,48*,15,0
Cc1cccc(NC(=O)Nc2ccc3c(c2)N(C)C(=O)CS3)n1,10,37,10,-15,-14,-10
COc1ccc2oc(C(=O)OCC(=O)N3CC(C)CC(C)C3)c(C)c2c1 (stereo unspecified),3,16,22,-25,-15,·
CCNC(=O)C1(C)CCCN(Cc2ccccc2-c2ccccc2)C1 (stereo unspecified),1,-19,·,·,·,·
COc1ccc(/C=N/NC(=O)c2cccc(C(=O)N/N=C/c3ccc(OC)c(OC)c3)n2)cc1OC,4,6,·,·,·,-20
COC(=O)c1ccc(C2N=C(c3cccs3)CC(c3ccccc3O)N2)cc1 (stereo unspecified),9,-13,72*,42*,4,-2
CC(C)C[C@H]1COc2cc(N(C)CCO)ccc2S(=O)(=O)N1,5,-3,·,·,·,·
COc1ccc(/C=C/C(=O)Nc2ccc3c(c2)CCC3)cc1OC,3,-4,73*,-24,22,-3
Cc1ccc(-n2c(-c3ccc(Br)cc3)c[n+]3c2CCc2ccc4cccnc4c2-3)cc1,18,-2,11,84*,90*,65*
O=C(COC(=O)c1ccc(O)cc1)Nc1cc(S(=O)(=O)N2CCOCC2)ccc1Cl,27,53*,4,4,-9,·
COC(=O)[C@@]1(C(C)C)N=C(c2cc(OC)c(OC)c(OC)c2)[C@]2(O1)C(=O)Nc1ccc(F)cc12,2,20,·,·,·,·
CC(=O)c1cccc(NC(=O)c2ccc(-c3c(C)noc3C)c3ccoc23)c1,11,64*,·,·,·,·
CN(C)c1cc(-c2ccc([N+](=O)[O-])cc2)oc(=O)c1Cl,0,-4,49*,-12,-21,-17
O=C(NCCc1ccccc1)c1ccc(NC(=O)c2cccnc2)cc1,11,-4,·,·,·,-13
CCOC(=O)c1cnc(-c2ccccc2)nc1Oc1ccc(Cl)c(Cl)c1,10,1,7,-4,-7,19*
O=C(Nc1ccncc1)C1CC(=O)N(c2ccccc2)C1 (stereo unspecified),0,16,·,·,·,·
Cc1cc2c(nc1C)CCCN2S(=O)(=O)c1cccs1,0,-16,·,·,·,·
CN1CCN(C(=O)/C=C/c2ccc([N+](=O)[O-])cc2)CC1,1,15,61*,-10,-7,-5
CN(C)CCCN1C(=O)c2cccc3c(Br)ccc(c23)C1=O,2,-16,64*,-13,-27,2
S=C(NCCCc1cnc[nH]1)NCCCN(Cc1ccccc1)c1ccc(Br)cn1,22,30,·,·,·,·
Cc1noc(C)c1COc1ccccc1C(=O)N(C)Cc1ccc(C(C)(C)C)cc1,24,48,12,27,48*,·
O=C(Nc1ccc(Cl)c(Cl)c1)c1ccccc1,27,22,33,-7,8,·
COc1cc(/C=C2\S/C(=N/S(=O)(=O)c3ccc(C)cc3)NC2=O)c([N+](=O)[O-])cc1OC,6,-9,39*,-5,-13,-9
Cc1ccc(C)c(N2CCN(C(=O)C3CCCN(S(=O)(=O)c4c(C)noc4C)C3)CC2)c1 (stereo unspecified),-1,53*,14,-7,-31,3
SMILES,TAAR1 agonist,TAAR1 antag,OX1R antag-1,CHO parental Ca,OX1R antag-2,GPR7 antagonist
COC(=O)c1cc2c(ccn2-c2ccc(F)cc2)n1C(C)C,39*,-31,10,-39,-32,7
Fc1ccc2cc(C3=CCCCC3)ncc2c1,-1,-1,·,·,·,·
O=C(CCCC1=NS(=O)(=O)c2ccccc2N1)N1CCN(c2ccc(Cl)cc2)CC1,6,11,19,-10,-32,-1
CCN1CCN(C(CNS(=O)(=O)c2ccccc2)c2ccccc2)CC1 (stereo unspecified),1,0,-5,-18,-10,2
COc1ccccc1CNC(=O)Nc1nc(C(N)Cc2ccc(Cl)cc2)cs1 (stereo unspecified),45*,51*,·,·,·,·
O=S(=O)(c1ccccc1)N1CCCc2nc(-c3ccc(Br)cc3)ccc21,0,29,·,·,·,·
CN(C(=O)COC(=O)c1ccccc1Cc1ccccc1)C1CCS(=O)(=O)C1 (stereo unspecified),1,-11,1,-2,-12,-3
Cc1sc2ncnc(N3CCC(C(=O)Nc4ccccc4C(C)(C)C)CC3)c2c1C,9,26,27,2,-31,·
COc1cc(NC(=O)NCCN2CCN(c3ccc(Cl)cc3)CC2)ccc1C,48*,36,1,14,17,15
O=C(NN=C1c2ccccc2-c2ccccc21)c1ccccn1,·,·,75*,-32,85*,-12
O=C(Nc1cccc2cccnc12)c1ccc(Br)o1,7,-10,75*,-16,9,-11
COc1cc(CNCC(O)c2ccccc2)ccc1OCc1ccc(Cl)nc1 (stereo unspecified),39*,-11,5,-22,-15,6
Cc1ccc2nsnc2c1S(=O)(=O)N1CCN(C(=O)C2CCCO2)CC1 (stereo unspecified),4,-3,69*,-19,-12,7
COc1ccc(C(C(=O)NC2CCCC2)N(CC2CCCO2)C(=O)Cc2cccs2)cc1OC (stereo unspecified),-1,8,12,-22,-33,18
NC(=O)COc1ccc(-n2cnnn2)cc1,1,-8,20,-5,-12,-4
FC(F)C(F)(F)Oc1cccc(Nc2nccn3c(-c4cccc5cccnc45)cnc23)c1,2,39,·,·,·,·
Cc1cccc(N(C(=O)c2snc(C(N)=O)c2N)C(C(=O)NC2CCCC2)c2ccncc2)c1 (stereo unspecified),-6,-5,10,-26,-40,-14
CC[n+]1ccccc1/C=C/c1ccc(N(C)C)cc1,9,14,·,·,·,1
CCOC(=O)c1ccc(NC(=O)CN(c2ccc(C)cc2)S(=O)(=O)c2c(C)n[nH]c2C)cc1,34,52*,1,9,19,12
Cc1cccc(-n2ncc3c(=O)[nH]c(SCC(=O)N4CC(=O)Nc5ccccc54)nc32)c1,12,-10,-4,1,2,·
Cc1cc(N2CCN(C(=O)OC(C)(C)C)C[C@@H]2C)ccc1Br,-1,39,·,·,·,·
O=C(CNC(=O)c1cc(Cl)cc([N+](=O)[O-])c1)OCC(=O)N1CCCCC1,0,0,41*,-17,-6,·
NC(CCc1ccccc1)c1csc(NC(=O)Nc2cccc(Cl)c2)n1 (stereo unspecified),39*,46,·,·,·,·
COc1cccc(/C=C(/C(=O)OCC(=O)NC2CCCC(C)C2C)c2ccccc2)c1 (stereo unspecified),1,40,7,65*,-9,-12

# Source: PubChem
